The source of these data is ChEMBL document CHEMBL1255451, “Genetic basis of multidrug resistance in Acinetobacter clinical isolates in Taiwan” (2010).

Holding throughout (type): functional
The subject of experiment [1] is Acinetobacter baumannii. Briefly: Antimicrobial activity against Acinetobacter baumannii ATCC 15151 harboring ISAba1-blaOXA-23 gene by Etest.
The subject of experiment [2] is Acinetobacter baumannii. Briefly: Antimicrobial activity against Acinetobacter baumannii ATCC 15151 harboring ISAba1-blaOXA-66 gene by Etest.
In another experiment the test system is Acinetobacter sp. Briefly: Antimicrobial activity against Acinetobacter sp. harboring aacA4 gene assessed as percent resistant isolates. In short, it runs like this:
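Isolates: 75 nonduplicated Acinetobacter clinical isolates collected at one Taipei hospital in 2006 and identified with API 20NE. Susceptibility was tested on the Vitek 2 automated system using the AST-GN09 Gram-negative card.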

In experiment [3] the test system is Acinetobacter baumannii. Kind of experiment: Antimicrobial activity against Acinetobacter baumannii 6AB11 harboring ISAba1-blaOXA-66 gene by Etest.
Experiment [4] deals with Acinetobacter baumannii. Briefly: Antimicrobial activity against Acinetobacter baumannii 6AB15 harboring ISAba1-blaOXA-23 and blaOXA-66 gene by Etest.
Experiment [5] concerns Acinetobacter baumannii. Kind of experiment: Antimicrobial activity against Acinetobacter baumannii ATCC 15151 by Etest.
The test system of experiment [6] is Acinetobacter baumannii. Briefly: Antimicrobial activity against Acinetobacter baumannii ATCC 15151 harboring plasmid AT801 by Etest.

In brackets after ≈: the same amount, converted by molar mass. Activity calls are given as the source filed them. The calls are words filed in the database; no cut-off is given here.

What is called MIC is the least concentration at which growth counts as inhibited. Read a low MIC as greater potency.

As for GENTAMICIN, the result with Acinetobacter baumannii [1] and with Acinetobacter baumannii [2] was Active. Also, in the experiment with Acinetobacter sp., the Activity stood at 66%.
Regarding `CCN1CCN(C(=O)N[C@@H](C(=O)N[C@@H]2C(=O)N3[C@@H]2SC(C)(C)[C@@H]3C(=O)O)c2ccccc2)C(=O)C1=O` [PIPERACILLIN], the minimum inhibitory concentration (MIC) against Acinetobacter baumannii [3] was ≥ 128 µg/mL; with Acinetobacter baumannii [4] it was ≥ 128 µg/mL; against Acinetobacter baumannii [5] it was 16 µg/mL (≈ 30.9 µM); in the experiment on Acinetobacter baumannii [6], ≥ 128 µg/mL; in the experiment with Acinetobacter baumannii [1] it was ≥ 128 µg/mL; against Acinetobacter baumannii [2], ≥ 128 µg/mL.
For `O=C(O)c1cn(C2CC2)c2cc(N3CCNCC3)c(F)cc2c1=O`, the result in the experiment on Acinetobacter baumannii [1] and in the experiment with Acinetobacter baumannii [2] was Active.
Turning to `NCC[C@H](O)C(=O)N[C@@H]1C[C@H](N)[C@@H](O[C@H]2O[C@H](CN)[C@@H](O)[C@H](O)[C@H]2O)[C@H](O)[C@H]1O[C@H]1O[C@H](CO)[C@@H](O)[C@H](N)[C@H]1O`, the result in the experiment with Acinetobacter baumannii [1] and with Acinetobacter baumannii [2] was Active.
Consider `CC1(C)S[C@@H]2[C@H](NC(=O)[C@H](N)c3ccccc3)C(=O)N2[C@H]1C(=O)O` [AMPICILLIN], for which the MIC against Acinetobacter baumannii [3] is ≥ 32 µg/mL; against Acinetobacter baumannii [4] it was ≥ 32 µg/mL; in the experiment on Acinetobacter baumannii [5], 16 µg/mL (≈ 45.8 µM); with Acinetobacter baumannii [6] it was 32 µg/mL (≈ 91.6 µM); in the experiment on Acinetobacter baumannii [1], ≥ 32 µg/mL; against Acinetobacter baumannii [2] it was ≥ 32 µg/mL.
Turning to `CC(C)(O/N=C(\C(=O)N[C@@H]1C(=O)N2C(C(=O)[O-])=C(C[n+]3ccccc3)CS[C@H]12)c1csc(N)n1)C(=O)O` [CEFTAZIDIME], the MIC was ≥ 64 µg/mL against Acinetobacter baumannii [3]; ≥ 64 µg/mL against Acinetobacter baumannii [4]; 4 µg/mL (≈ 7.32 µM) against Acinetobacter baumannii [5]; 4 µg/mL (≈ 7.32 µM) with Acinetobacter baumannii [6]; 8 µg/mL (≈ 14.6 µM) against Acinetobacter baumannii [1]; 4 µg/mL (≈ 7.32 µM) in the experiment with Acinetobacter baumannii [2].
On to `CO/N=C(\C(=O)N[C@@H]1C(=O)N2C(C(=O)[O-])=C(C[N+]3(C)CCCC3)CS[C@H]12)c1csc(N)n1` [CEFEPIME], for which the MIC was ≥ 64 µg/mL with Acinetobacter baumannii [3]; ≥ 64 µg/mL against Acinetobacter baumannii [4]; 4 µg/mL (≈ 8.32 µM) in the experiment on Acinetobacter baumannii [5]; 4 µg/mL (≈ 8.32 µM) in the experiment on Acinetobacter baumannii [6]; ≥ 64 µg/mL against Acinetobacter baumannii [1]; 4 µg/mL (≈ 8.32 µM) in the experiment on Acinetobacter baumannii [2].
In the case of `C[C@@H](O)[C@H]1C(=O)N2C(C(=O)O)=C(S[C@@H]3CN[C@H](C(=O)N(C)C)C3)[C@H](C)[C@H]12` [MEROPENEM], the MIC against Acinetobacter baumannii [3] is 16 µg/mL (≈ 41.7 µM); in the experiment on Acinetobacter baumannii [4] it was ≥ 16 µg/mL; against Acinetobacter baumannii [5] it was 0.25 µg/mL (≈ 0.652 µM); against Acinetobacter baumannii [6], 0.25 µg/mL (≈ 0.652 µM); with Acinetobacter baumannii [1] it was ≥ 16 µg/mL; in the experiment on Acinetobacter baumannii [2], ≥ 16 µg/mL.
For the compound `C[C@H]1COc2c(N3CCN(C)CC3)c(F)cc3c(=O)c(C(=O)O)cn1c23`, the outcome with Acinetobacter baumannii [1] and in the experiment with Acinetobacter baumannii [2] was Active.
With `C[C@@H](O)[C@H]1C(=O)N2C(C(=O)O)=C(SCCNC=N)C[C@H]12` [IMIPENEM ANHYDROUS], the MIC was ≥ 32 µg/mL with Acinetobacter baumannii [3]; ≥ 32 µg/mL in the experiment on Acinetobacter baumannii [4]; 0.25 µg/mL (≈ 0.835 µM) in the experiment with Acinetobacter baumannii [5]; 0.25 µg/mL (≈ 0.835 µM) with Acinetobacter baumannii [6]; ≥ 16 µg/mL against Acinetobacter baumannii [1]; ≥ 32 µg/mL with Acinetobacter baumannii [2].
With `NC[C@H]1O[C@H](O[C@H]2[C@H](O)[C@@H](O[C@H]3O[C@H](CO)[C@@H](O)[C@H](N)[C@H]3O)[C@H](N)C[C@@H]2N)[C@H](N)C[C@@H]1O` [TOBRAMYCIN], the outcome with Acinetobacter baumannii [1] and with Acinetobacter baumannii [2] was Active. The Activity with Acinetobacter sp. is 66%.
